Laboratory results as given in PMC9719863 (Molecular Metabolism, 2022).
*1 amine or outer side, *2 acyl side, *3 side chain or, on linkers, in order; H or OH if unused. Where a SMILES comes first, the peptide text is derived from it. Side-chain parts run from the residue outwards. The star is where a group is joined. γGlu = O=C(O)[C@H](CCC(=O)[*:2])N[*:1]; Palmitoyl = CCCCCCCCCCCCCCCC(=O)*

Assays:
intact human islets = assay: Human islet perifusion, insulin secretion; format: cell-based; conditions: islets from two human donors, 7 1 uM, 4 technical replicates per donor
Method in brief: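 Islets from human donors (purity ≥80%) recovered overnight in RPMI with 6.7 mM glucose and 10% FBS, then used within 4 days. 75 handpicked islets per chamber in KRPH buffer (2.7 mM glucose, pH 7.4). Equilibrated 48 min (1% then 0.1% BSA), then perifused in intervals with 1 uM antagonist in KRPH + 0.1% BSA. Insulin measured by Lumit immunoassay.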

DIO male C57BL/6 J mice = assay: Chronic once-daily dosing study on body weight in DIO mice; format: in vivo, mouse; conditions: for Percent change in body weight: 27-28 d, n = 8
Method in brief: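 DIO male C57BL/6J mice (58% fat, high-sugar diet, ~12 weeks; >55 g) housed 4/cage at 22 °C on a 12 h light–dark cycle. Groups of n = 8 were normalized for body weight. Test compound was given SC once daily in the light cycle for 28 days, in pH 7.4 vehicle (0.05% polysorbate-80, 50 mM sodium phosphate, 70 mM NaCl). Body weight was taken every other day before dosing, as % change from initial.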

Pharmacokinetic = format: in vivo; conditions: male, C57BL/6 J, mouse, plasma, sc, 500 nmol/kg
Method in brief: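 Male C57BL/6J mice fed 58% fat, high-sugar diet ≥16 weeks (61–74 g) received one SC dose of 500 nmol/kg, n = 4. Plasma sampled 5 min to 72 h, methanol-precipitated (14-fold), centrifuged, diluted 3-fold in 0.1% formic acid, and quantified by LC-MS selected ion monitoring against plasma standards (0.5–4000 nM). Parameters derived noncompartmentally with sparse sampling.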

hGcgR = hGcgR (Homo sapiens, UniProt P47871); assay: cAMP CRE-luciferase assay in BHK cells expressing glucagon receptor; format: cell-based
Sequence of hGcgR (P47871 26-477): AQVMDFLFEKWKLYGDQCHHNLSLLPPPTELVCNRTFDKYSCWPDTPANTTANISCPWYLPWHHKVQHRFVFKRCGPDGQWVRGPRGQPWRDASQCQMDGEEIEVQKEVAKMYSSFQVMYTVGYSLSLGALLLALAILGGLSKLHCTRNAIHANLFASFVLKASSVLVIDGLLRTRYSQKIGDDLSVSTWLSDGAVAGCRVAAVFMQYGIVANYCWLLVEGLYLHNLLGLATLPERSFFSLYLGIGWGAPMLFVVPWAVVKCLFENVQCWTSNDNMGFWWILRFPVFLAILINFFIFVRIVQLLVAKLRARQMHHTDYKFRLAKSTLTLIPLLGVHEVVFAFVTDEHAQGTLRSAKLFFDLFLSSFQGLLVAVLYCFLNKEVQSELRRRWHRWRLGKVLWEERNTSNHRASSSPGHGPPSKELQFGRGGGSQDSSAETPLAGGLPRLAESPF
Method in brief: (§1)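 Stably transfected BHK cells carried receptor plus CRE-firefly luciferase reporter, seeded 5,000/well overnight, then DPBS-washed. 12-point dilutions in DMEM (no phenol red), 10 mM HEPES, 1% ovalbumin, 0.1% Pluronic F-68, ± EC80 native ligand (antagonist mode), 3 h, 37 °C. Luminescence read after SteadyLite, 30 min RT. EC50/IC50 by nonlinear regression of log concentration vs response; duplicate experiment.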

mGLP-1R = target: T1, mGLP-1R (Mus musculus, UniProt O35659); assay: cAMP CRE-luciferase assay in BHK cells expressing GLP-1R; format: cell-based; conditions: antagonist mode, compared with hGLP-1R
T1 sequence (O35659 22-463): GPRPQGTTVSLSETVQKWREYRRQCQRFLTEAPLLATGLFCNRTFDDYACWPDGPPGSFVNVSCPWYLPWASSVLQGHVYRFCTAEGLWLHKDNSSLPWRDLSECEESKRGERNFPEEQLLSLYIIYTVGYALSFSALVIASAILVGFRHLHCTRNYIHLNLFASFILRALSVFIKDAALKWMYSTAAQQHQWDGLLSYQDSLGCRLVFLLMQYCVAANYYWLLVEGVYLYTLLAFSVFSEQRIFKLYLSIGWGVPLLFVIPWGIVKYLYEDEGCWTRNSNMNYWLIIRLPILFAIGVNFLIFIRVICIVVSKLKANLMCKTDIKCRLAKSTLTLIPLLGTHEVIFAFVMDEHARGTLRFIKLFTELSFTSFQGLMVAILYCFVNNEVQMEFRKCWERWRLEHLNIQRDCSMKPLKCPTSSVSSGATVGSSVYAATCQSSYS
Method in brief: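 Stably transfected BHK cells with receptor and CRE-firefly luciferase reporter, 5,000 cells/well, incubated overnight and washed in DPBS. Exposed 3 h at 37 °C to a 12-point serial dilution of test compound with EC80 native ligand, in DMEM (no phenol red) with 10 mM HEPES, 1% ovalbumin, 0.1% Pluronic F-68.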

DIO mice [1] = assay: Intraperitoneal glucose tolerance test; format: in vivo, mouse; conditions: IPGTT (Figure 6C,D) and oral glucose tolerance test (Supplemental figure 3)
Method in brief: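 Male C57BL/6J mice on 58% fat, high-sugar diet for ≥16 weeks, fasted 6 h. Antagonist (500 or 1500 nmol/kg) injected 2 h before glucose; semaglutide 2 nmol/kg injected 1 h before. Glucose 2.5 g/kg (20% solution) given i.p. or by oral gavage. Tail-vein glucose measured from baseline.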

DIO mice [2] = assay: Oral glucose tolerance test; format: in vivo, mouse; conditions: high dose (1500 nmol/kg) SC prior to oral gavage of glucose 2.5 g/kg, n = 8 per group
Method in brief: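 DIO male C57BL/6J mice (58% fat, high-sugar diet ≥16 weeks), fasted 6 h with water available. Antagonist injected 2 h before oral gavage of 2.5 g/kg glucose (20% solution). Tail-vein blood glucose measured from baseline; glucose integrated AUC derived.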

mGcgR = mGcgR (Mus musculus, UniProt Q61606); assay: cAMP CRE-luciferase assay in BHK cells expressing glucagon receptor; format: cell-based
Sequence of mGcgR (Q61606 27-485): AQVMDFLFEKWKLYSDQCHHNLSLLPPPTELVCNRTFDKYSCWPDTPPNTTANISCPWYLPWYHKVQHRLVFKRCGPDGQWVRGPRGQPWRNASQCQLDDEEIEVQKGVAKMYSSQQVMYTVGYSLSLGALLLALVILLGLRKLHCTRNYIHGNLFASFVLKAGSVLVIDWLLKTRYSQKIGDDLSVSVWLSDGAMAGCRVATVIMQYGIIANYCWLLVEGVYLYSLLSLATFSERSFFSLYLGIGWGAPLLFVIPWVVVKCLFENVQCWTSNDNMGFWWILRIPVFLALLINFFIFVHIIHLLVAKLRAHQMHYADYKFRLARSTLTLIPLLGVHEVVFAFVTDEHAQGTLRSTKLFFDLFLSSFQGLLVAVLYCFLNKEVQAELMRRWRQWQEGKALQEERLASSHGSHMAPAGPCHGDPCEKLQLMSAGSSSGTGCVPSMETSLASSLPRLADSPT
Method in brief: as §1

hGLP-1R = hGLP-1R (Homo sapiens, UniProt P43220); assay: cAMP CRE-luciferase assay in BHK cells expressing GLP-1R; format: cell-based
Sequence of hGLP-1R (P43220 24-463): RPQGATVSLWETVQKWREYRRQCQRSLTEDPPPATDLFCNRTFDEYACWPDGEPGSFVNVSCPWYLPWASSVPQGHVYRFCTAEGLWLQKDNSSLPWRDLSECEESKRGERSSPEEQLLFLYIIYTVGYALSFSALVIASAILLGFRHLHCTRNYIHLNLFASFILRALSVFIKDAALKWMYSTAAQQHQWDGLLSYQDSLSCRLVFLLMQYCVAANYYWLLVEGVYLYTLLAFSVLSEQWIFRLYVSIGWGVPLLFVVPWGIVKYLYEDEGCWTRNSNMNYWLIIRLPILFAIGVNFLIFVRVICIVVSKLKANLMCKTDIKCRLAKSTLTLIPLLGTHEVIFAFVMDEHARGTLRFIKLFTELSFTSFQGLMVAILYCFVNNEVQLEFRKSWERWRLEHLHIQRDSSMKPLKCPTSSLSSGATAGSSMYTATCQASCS
Method in brief: as §1

hGIPR = target: T2, hGIPR (Homo sapiens, UniProt P48546); assay: cAMP CRE-luciferase assay in BHK cells expressing GIPR; format: cell-based; conditions: agonist mode, without native ligand
T2 sequence (P48546 22-466): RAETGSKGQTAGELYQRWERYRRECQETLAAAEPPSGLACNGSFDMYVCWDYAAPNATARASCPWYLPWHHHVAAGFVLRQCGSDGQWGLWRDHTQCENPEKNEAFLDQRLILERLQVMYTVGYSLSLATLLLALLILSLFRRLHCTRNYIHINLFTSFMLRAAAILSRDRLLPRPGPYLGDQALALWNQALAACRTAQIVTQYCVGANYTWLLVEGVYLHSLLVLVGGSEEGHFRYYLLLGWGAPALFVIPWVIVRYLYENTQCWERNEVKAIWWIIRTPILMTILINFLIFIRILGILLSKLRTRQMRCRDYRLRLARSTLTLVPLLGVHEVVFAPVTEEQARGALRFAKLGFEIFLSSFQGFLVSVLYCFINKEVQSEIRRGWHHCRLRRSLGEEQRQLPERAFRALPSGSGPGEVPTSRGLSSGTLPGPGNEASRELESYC

mGIPR = target: T3, mGIPR (Mus musculus, UniProt Q0P543); assay: as above; format: cell-based
T3 sequence (Q0P543 19-460): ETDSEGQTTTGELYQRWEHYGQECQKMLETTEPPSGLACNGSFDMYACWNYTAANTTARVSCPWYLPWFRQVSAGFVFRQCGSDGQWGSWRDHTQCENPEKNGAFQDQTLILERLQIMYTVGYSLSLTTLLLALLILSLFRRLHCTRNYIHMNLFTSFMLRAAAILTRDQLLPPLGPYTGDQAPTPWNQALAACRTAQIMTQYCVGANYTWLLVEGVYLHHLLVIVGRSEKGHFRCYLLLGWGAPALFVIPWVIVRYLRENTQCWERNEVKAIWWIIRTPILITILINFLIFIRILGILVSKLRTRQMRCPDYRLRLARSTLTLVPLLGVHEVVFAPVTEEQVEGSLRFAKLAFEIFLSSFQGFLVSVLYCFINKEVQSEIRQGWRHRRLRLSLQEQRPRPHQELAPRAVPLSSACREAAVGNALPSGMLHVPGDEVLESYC

DIO mice [3] = conditions: with the GLP-1R agonist liraglutide; cited from earlier work

Row | SMILES | Insulin secretion in response to GIPR antagonist alone (high glucose) (intact human islets) | Glucose iAUC in IPGTT on day 26, high dose (DIO male C57BL/6 J mice; 7 alone 1500 nmol/kg/d, 24 h after compound injection) | Percent change in body weight (DIO male C57BL/6 J mice; 7 at 500 nmol/kg/d SC once daily) | Percent change in body weight (DIO male C57BL/6 J mice; 7 at 1500 nmol/kg/d SC once daily) | Fasted insulin (DIO male C57BL/6 J mice; 6 h fast on day 27 of treatment, plasma) | Glucose control in IPGTT on day 26 (DIO male C57BL/6 J mice; 24 h after compound injection, semaglutide 2 nmol/kg/d, semaglutide plus 7, 7 alone 500 nmol/kg/d) | half-life (Pharmacokinetic) | EC50 (hGcgR) | Antagonism at mGLP-1R (mGLP-1R) | Effect on semaglutide mediated reductions in blood glucose (DIO mice [1]) | Glucose control in OGTT (endogenous incretin action) (DIO mice [2]) | EC50 (mGcgR) | Antagonism at mGcgR (mGcgR; antagonist mode vs glucagon) | Agonism at hGLP-1R (maximal) (hGLP-1R; agonist mode, Figure 3C) | % inhibition of native GLP-1 action, hGLP-1R (hGLP-1R; antagonist mode) | Agonism at the hGIPR (cAMP production by peptide alone) (hGIPR) | Agonism at the mGIPR (cAMP production by peptide alone) (mGIPR; agonist mode, without native ligand) | AUC (Pharmacokinetic) | Fold less potent at mGIPR than 7 in vitro (mGIPR; 13 compared with 7) | Weight loss when co-administrated with liraglutide (DIO mice [3])
1 | CCCCCCCCCCCCCCCC(=O)N[C@@H](CCC(=O)NCCCC[C@H](NC(=O)[C@H](Cc1ccc(O)cc1)NC(=O)[C@H](CC(=O)O)NC(=O)[C@H](CO)NC(=O)[C@@H](NC(=O)[C@H](Cc1ccccc1)NC(=O)[C@@H](NC(C)=O)[C@@H](C)O)[C@@H](C)CC)C(=O)N[C@H](C(=O)N[C@@H](C)C(=O)N[C@@H](CC(C)C)C(=O)N[C@@H](CC(=O)O)C(=O)N[C@@H](CCCCN)C(=O)N[C@H](C(=O)N[C@@H](CCCNC(=N)N)C(=O)N[C@@H](CCC(N)=O)C(=O)N[C@@H](CCC(N)=O)C(=O)N[C@@H](CCC(=O)O)C(=O)N[C@@H](Cc1ccccc1)C(=O)N[C@H](C(=O)N[C@@H](CC(N)=O)C(=O)N[C@@H](Cc1c[nH]c2ccccc12)C(=O)N[C@@H](CC(C)C)C(=O)N[C@@H](CC(C)C)C(=O)N[C@@H](C)C(=O)N[C@@H](CCC(N)=O)C(=O)N[C@@H](CCCCN)C(=O)NCC(=O)O)C(C)C)[C@@H](C)CC)[C@@H](C)CC)C(=O)O [Peptide 7, [Nα-Ac, L14, R18, E21] hGIP(5–31)-K11 (γE-C16)] | modest and transient, statistically insignificant rise in insulin secretion | numeric but insignificant lowering of glucose iAUC | +2.57% | −2.88% | did not modify reduction in fasting insulin levels seen with semaglutide treatment | significantly improved glucose control compared to controls | 8.45 h | > 12 µM | less antagonism at the mGLP-1R relative to hGLP-1R | did not affect semaglutide mediated reductions in blood glucose | worsened glucose control | > 7 µM | no antagonism | ≤ 20% | 68% | negligible cAMP production as agonists | negligible cAMP production as agonists | – | – | –
2 | CCCCCCCCCCCCCCCC(=O)N[C@@H](CCC(=O)N[C@@H](CCC(=O)NCCCC[C@H](NC(=O)[C@H](CC(=O)O)NC(=O)[C@H](CO)NC(=O)[C@@H](NC(=O)[C@H](Cc1ccccc1)NC(=O)[C@@H](NC(C)=O)[C@@H](C)O)[C@@H](C)CC)C(=O)N[C@@H](CO)C(=O)N[C@H](C(=O)N[C@@H](C)C(=O)N[C@@H](CC(C)C)C(=O)N[C@@H](CC(=O)O)C(=O)N[C@@H](CCCCN)C(=O)N[C@H](C(=O)N[C@@H](CCCNC(=N)N)C(=O)N[C@@H](CCC(N)=O)C(=O)N[C@@H](CCC(N)=O)C(=O)N[C@@H](CCC(=O)O)C(=O)N[C@@H](Cc1ccccc1)C(=O)N[C@H](C(=O)N[C@@H](CC(N)=O)C(=O)N[C@@H](Cc1c[nH]c2ccccc12)C(=O)N[C@@H](CC(C)C)C(=O)N[C@@H](CC(C)C)C(=O)N[C@@H](C)C(=O)N[C@@H](CCC(N)=O)C(=O)N[C@@H](CCCCN)C(=O)NCC(=O)N[C@@H](CCCCN)C(=O)N[C@@H](CCCCN)C(=O)N[C@@H](CC(N)=O)C(=O)N[C@@H](CC(=O)O)C(=O)N[C@@H](Cc1c[nH]c2ccccc12)C(=O)N[C@@H](CCCCN)C(=O)N[C@@H](Cc1c[nH]cn1)C(=O)N[C@@H](CC(N)=O)C(=O)N[C@H](C(=O)N[C@H](C(=O)N[C@@H](CCC(N)=O)C(N)=O)[C@@H](C)O)[C@@H](C)CC)C(C)C)[C@@H](C)CC)[C@@H](C)CC)C(=O)O)C(=O)O [Peptide 13, [N^α-Ac, L14, R18, E21] hGIP(5–42)-K10 (γEγE-C16)] (Ac-TFISDK([γGlu-γGlu-Palmitoyl])SIALDKIRQQEFVNWLLAQKGKKNDWKHNITQ-NH2) | – | – | – | – | – | – | 1.12 h | – | – | – | – | – | – | – | – | – | – | 21.1 µM·h | ~5 fold | did not improve weight loss
